The values below come from ChEMBL document CHEMBL4732156, “Novel boronium salt exhibits substantial antibacterial activity when compared to a commercial quaternary ammonium disinfectant” (Bioorg Med Chem Lett, 2021).

In data set [1] the test system is Staphylococcus aureus. Kind of data set: Antibacterial activity against Staphylococcus aureus ATCC 29213 assessed as reduction in bacterial growth incubated for 24 hrs by turbidity based analysis. In kind it is functional. A digest of the protocol:
(§1)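 Broth microdilution in Mueller–Hinton broth. Agents start from 4.5% stocks and are diluted two-fold in deionized water. Final well range is 22.5 to 0.02 mg/mL; inoculum is about 5.0×10^5 CFU/mL from 18–24 h SBA colonies. Plates are incubated 18–24 h at 37 °C in ambient air at 100 rpm. MIC is the lowest concentration giving a clear well on mirrored 3X visual reading.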

Data set [2] relates to Erythrocyte. Kind of data set: Induction of hemolysis in RBC (unknown origin) at higher concentration. Format: cell-based.
The test system of data set [3] is Escherichia coli. Description: Bactericidal activity against Escherichia coli ATCC 25922 incubated for 24 hrs followed by transferring and culturing on SBA plate and measured after 18 to 24 hrs by agar plate based analysis. In kind it is functional. The settings on record: time 42-48 hrs. A digest of the protocol:
(§2)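 After 24 h of microdilution (about 5.0×10^5 CFU/mL, Mueller–Hinton broth, 37 °C, 100 rpm), 100 µL from each clear well, including the MIC well, is spread on 5% sheep blood agar. Plates are incubated 18–24 h at 37 °C. MBC is the first concentration giving zero colonies.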

The subject of data set [4] is Staphylococcus aureus. Kind of data set: Potency index, ratio of MIC of BacDown QAC to MIC of compound for antibacterial activity against Staphylococcus aureus ATCC 29213 assessed as reduction in bacterial growth incubated for 24 hrs by turbidity based analysis. Format: functional.
Data set [5] concerns Pseudomonas aeruginosa. Description: Antibacterial activity against Pseudomonas aeruginosa ATCC 27853 assessed as reduction in bacterial growth incubated for 24 hrs by turbidity based analysis. In kind it is functional. Summed up:
as §1

For data set [6], the system named is Pseudomonas aeruginosa. Kind of data set: Antibacterial activity against Pseudomonas aeruginosa ATCC 27853 at 1:128 dilution incubated for 24 hrs by disc diffusion method. In kind it is functional, organism-based. Summed up: (§3)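 Kirby-Bauer disc diffusion. 6 mm paper discs are loaded with 20 µL of the 1:8 (2.81 mg/mL) or 1:128 (0.17 mg/mL) dilution, dried 30 min and stored at 4–8 °C. A lawn of about 5.0×10^5 CFU/mL is swabbed onto Mueller–Hinton agar with the plate spinning. Plates are incubated 24 h at 37 °C and the inhibition zone is measured in mm by digital caliper.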

Data set [7] concerns Escherichia coli. Kind of data set: Potency index, ratio of MIC of BacDown QAC to MIC of compound for antibacterial activity against Escherichia coli ATCC 25922 assessed as reduction in bacterial growth incubated for 24 hrs by turbidity based analysis. In kind it is functional.
In data set [8] the test system is Pseudomonas aeruginosa. Description: Antibacterial activity against Pseudomonas aeruginosa ATCC 27853 at 1:8 dilution incubated for 24 hrs by disc diffusion method. In kind it is functional, organism-based. Summed up: as §3
The test system of data set [9] is Pseudomonas aeruginosa. Description: Bactericidal activity against Pseudomonas aeruginosa ATCC 27853 incubated for 24 hrs followed by transferring and culturing on SBA plate and measured after 18 to 24 hrs by agar plate based analysis. In kind it is functional. The following applies: time 42-48 hrs. A digest of the protocol: as §2
Data set [10] concerns Pseudomonas aeruginosa. Description: Potency index, ratio of MIC of BacDown QAC to MIC of compound for antibacterial activity against Pseudomonas aeruginosa ATCC 27853 assessed as reduction in bacterial growth incubated for 24 hrs by turbidity based analysis. In kind it is functional.
Data set [11] deals with Escherichia coli. Kind of data set: Antibacterial activity against Escherichia coli ATCC 25922 at 1:128 dilution incubated for 24 hrs by disc diffusion method. In kind it is functional, organism-based. A digest of the protocol: as §3
The test system of data set [12] is Erythrocyte. Description: Induction of hemolysis in RBC (unknown origin) at lower concentration. In kind it is cell-based.
Data set [13] relates to Staphylococcus aureus. Kind of data set: Antibacterial activity against Staphylococcus aureus ATCC 29213 assessed as zone of inhibition at 1:8 dilution incubated for 24 hrs by disc diffusion method. Format: functional. Summed up: as §3
Data set [14] has as its system Staphylococcus aureus. Kind of data set: Bactericidal activity against Staphylococcus aureus ATCC 29213 incubated for 24 hrs followed by transferring and culturing on SBA plate and measured after 18 to 24 hrs by agar plate based analysis. Format: functional. The settings on record: time 42-48 hrs. Summed up:
as §2

The subject of data set [15] is Escherichia coli. Kind of data set: Antibacterial activity against Escherichia coli ATCC 25922 assessed as reduction in bacterial growth incubated for 24 hrs by turbidity based analysis. In kind it is functional. Summed up: as §1
Data set [16] deals with Staphylococcus aureus. Description: Antibacterial activity against Staphylococcus aureus ATCC 29213 assessed as zone of inhibition at 1:128 dilution incubated for 24 hrs by disc diffusion method. Format: functional. Summed up:
as §3

Data set [17] has as its system Escherichia coli. Description: Antibacterial activity against Escherichia coli ATCC 25922 at 1:8 dilution incubated for 24 hrs by disc diffusion method. In kind it is functional, organism-based. Summed up: as §3

Activity calls are given as the source filed them. No cut-off for these calls is given here.

`CCCCCCCCCCCCCCCC[N+](C)(C)[BH2-][N+](C)(C)Cc1ccccc1.I`: the MIC is 20 µg/mL in data set [1], 170 µg/mL in data set [5] and 40 µg/mL in data set [15]. The results for the Activity result in data set [2] and in data set [12] were “Toxic” and “Non-Toxic”, respectively. The MBC in data set [3] was determined as 40 µg/mL; in [9] it was 170 µg/mL; in [14], 40 µg/mL. Also, the Ratio in [4] stood at 4; in data set [7], 4; in data set [10], 8. Also, the result in data set [6], in data set [8], in [11] and in data set [17] was inactive. The “inhibition zone (IZ)” value in data set [13] amounted to 14.8 mm; in data set [16], 7.6 mm.
Consider `CCCCCCCCCCCCCCCC[N+](C)(C)[BH2-][N+](C)(C)C.I`, for which the MIC in data set [1], in data set [5] and in data set [15] was over 22500 µg/mL in each case. The Activity entry is on record as “Toxic” in data set [2] and “Non-Toxic” in data set [12]. Further, the result in [6], in data set [8], in data set [11] and in data set [17] was inactive.
